Assay results taken from ChEMBL document CHEMBL1938357, “Inhibition of Dengue virus and West Nile virus proteases by click chemistry-derived benz[d]isothiazol-3(2H)-one derivatives” (Bioorg Med Chem, 2012).
Active and inactive are the calls of the source. No cut-off for these calls is given here.

Key:
dengue virus type 2 [1] = experiment: Inhibition of Dengue virus 2 NS2B-NS3 protease expressed in Escherichia coli using Bz-Nle-Lys-Arg-Arg-AMC as substrate at 25 uM measured every 90 sec upto 30 mins by spectrofluorometry
Outline: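 DENV2 NS2B(hydrophilic cofactor)-NS3pro, linked via Q-R and expressed in E. coli Top 10 F′, at 25 nM in 200 mM Tris-HCl pH 9.5, 6 mM NaCl, 30% glycerol. Compound at 25 μM (1% DMSO final) was pre-incubated at room temperature with enzyme. Bz-Nle-Lys-Arg-Arg-AMC added at 5.0 μM; read at 37 °C, ex 380/em 460 nm, every 90 s up to 30 min. % inhibition from RFU ± compound; triplicate averages.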

[2] = Inhibition of Dengue virus 2 NS2B-NS3 protease expressed in Escherichia coli using Bz-Nle-Lys-Arg-Arg-AMC as substrate measured every 90 sec upto 30 mins by spectrofluorometry; design: species or system dengue virus type 2
Outline: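 Inhibitors at 10 nM, 50 nM, 0.1, 1, 2, 5, 10 and 25 μM were incubated 15 min with DENV2 NS2B-NS3pro (50 nM) in 200 mM Tris-HCl, 6 mM NaCl, 30% glycerol, pH 9.5. Bz-Nle-Lys-Arg-Arg-AMC (5.0 μM) was then added. Signal recorded at 37 °C (ex 380, em 460 nm) with buffer subtracted. IC50 derived by curve fitting.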

dengue virus type 2 [3] = experiment: Inhibition of Dengue virus 2 NS2B-NS3 protease expressed in Escherichia coli using Bz-Nle-Lys-Arg-Arg-AMC as substrate at 25 uM measured every 90 sec upto 30 mins by spectrofluorometry in the presence of 0.1% CHAPS
Outline: (§1)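 Detergent re-screen: 200 mM Tris-HCl pH 9.5, 6 mM NaCl, 30% glycerol, 0.1% CHAPS, with DENV2 NS2B-NS3pro at 25 nM or WNV NS2BH-NS3pro (5-residue spacer) at 28 nM. Compound at 25 μM, 1% DMSO final, pre-incubated at room temperature with enzyme. Substrate Bz-Nle-Lys-Arg-Arg-AMC at 5.0 μM; fluorescence at 380/460 nm at 37 °C over 30 min. Percent inhibition from RFU with vs without compound; triplicate averages.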

West Nile virus = experiment: Inhibition of West Nile virus NS2B-NS3 protease expressed in Escherichia coli using Bz-Nle-Lys-Arg-Arg-AMC as substrate at 25 uM measured every 90 sec upto 30 mins by spectrofluorometry; outline: as §1
[4] = Inhibition of Dengue virus 2 NS2B-NS3 protease expressed in Escherichia coli using Bz-Nle-Lys-Arg-Arg-AMC as substrate by spectrofluorometry; design: species or system dengue virus type 2

Compound | inhibition (dengue virus type 2 [1]) | IC50 [2] [µM] | inhibition (dengue virus type 2 [3]) | inhibition (West Nile virus) | Ki [4] [µM]
O=C(Cn1sc2ccccc2c1=O)NCc1cn(Cc2ccc(F)cc2)nn1 | inactive | – | – | – | –
O=C(Cn1sc2ccccc2c1=O)NCc1cn(CC(=O)Nc2ccccc2Oc2ccccc2)nn1 | inactive | – | – | – | –
O=C(Cn1cc(COc2cccc(NC(=O)Cn3sc4ccccc4c3=O)c2)nn1)Nc1ccc(Oc2ccccc2)cc1 | Active | 4.45 | Active | Active | –
O=C(Cn1sc2ccccc2c1=O)NCc1cn(CC(=O)Nc2ccccc2)nn1 | inactive | – | – | – | –
O=C(Cn1sc2ccccc2c1=O)NCc1cn(CC(=O)Nc2ccc(Oc3ccccc3)cc2)nn1 | Active | 4.87 | Active | Active | –
COC(=O)c1cccc(Cn2cc(CNC(=O)Cn3sc4ccccc4c3=O)nn2)c1 | inactive | – | – | – | –
O=C(Cn1sc2ccccc2c1=O)NCc1cn(CC(=O)c2ccccc2)nn1 | inactive | – | – | – | –
COc1ccc(Cn2cc(CNC(=O)Cn3sc4ccccc4c3=O)nn2)cc1 | inactive | – | – | – | –
O=C(Cn1sc2ccccc2c1=O)NCc1cn(CSc2ccccc2)nn1 | inactive | – | – | – | –
O=C(O)Cn1cc(CNC(=O)Cn2sc3ccccc3c2=O)nn1 | inactive | – | – | – | –
COC(=O)c1cccc(Cn2cc(COc3cccc(NC(=O)Cn4sc5ccccc5c4=O)c3)nn2)c1 | Active | – | Active | – | –
O=C(Cn1cc(COc2cccc(NC(=O)Cn3sc4ccccc4c3=O)c2)nn1)Nc1cccc(Oc2ccccc2)c1 | Active | 4.59 | Active | Active | –
O=C(Cn1sc2ccccc2c1=O)NCc1cn(CCOc2ccccc2)nn1 | inactive | – | – | – | –
O=C(Cn1sc2ccccc2c1=O)NCc1cn(CCCc2ccccc2)nn1 | inactive | – | – | – | –
O=C(Cn1sc2ccccc2c1=O)NCc1cn(Cc2ccccc2)nn1 | inactive | – | – | – | –
O=C(Cn1sc2ccccc2c1=O)NCc1cn(CCc2ccccc2)nn1 | inactive | – | – | – | –
O=C(Cn1cc(COc2cccc(NC(=O)Cn3sc4ccccc4c3=O)c2)nn1)Nc1ccccc1 | Active | 13.4 | Active | Active | –
O=C(Cn1sc2ccccc2c1=O)Nc1cccc(OCc2cn(CC(=O)c3ccccc3)nn2)c1 | Active | 6.22 | Active | Active | –
O=C(Cn1sc2ccccc2c1=O)NCc1cn(CC(=O)Nc2cccc(Oc3ccccc3)c2)nn1 | Active | – | Active | – | –
O=C(Cn1sc2ccccc2c1=O)NCc1cn(Cc2cccc(F)c2)nn1 | inactive | – | – | – | –
O=C(Cn1sc2ccccc2c1=O)Nc1cccc(OCc2cn(CC(=O)Nc3ccccc3Oc3ccccc3)nn2)c1 | Active | 3.48 | Active | Active | 4.77
CC(C)(C)OC(=O)Cn1cc(CNC(=O)Cn2sc3ccccc3c2=O)nn1 | inactive | – | – | – | –
